The results in this text go back to ChEMBL document CHEMBL2146394, “Design and synthesis of pyrrolo[3,2-d]pyrimidine HER2/EGFR dual inhibitors: improvement of the physicochemical and pharmacokinetic profiles for potent in vivo anti-tumor efficacy” (Bioorg Med Chem, 2012).

Each structure is given as a SMILES string.

The subject of data set [1] is BT-474. The data set can be described thus: Growth inhibition of HER2 over-expressing human BT474 cells after 5 days. The data set is classed as functional. Conditions: BT-474, 120 h. In a few lines:
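BT-474 cells kept in RPMI 1640 with 10% heat-inactivated FBS. Seeded at 3×10⁴ cells/well and allowed to attach overnight. Treated continuously with compound for 5 days. Live cells counted with a particle analyzer; GI₅₀ derived.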

The subject of data set [2] is BT-474. The data set is described as follows: Antitumor activity against human BT474 cells xenografted in BALB/c nu/nu mouse at 100 mg/kg, po bid administered 14 days measured on day 31 relative to control. The data set is classed as functional. In short, it runs like this:
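BT-474 xenografts: 1×10⁷ cells in Matrigel implanted subcutaneously into the right flank of female BALB/c nu/nu mice. Estradiol dipropionate 0.25 mg given intramuscularly on days 0 and 7. Tumours of 200–300 mm³ used. Dosing 100 mg/kg orally bid in 0.5% methylcellulose for 14 days. Volume a×b²/2 by calipers. T/C (%) compared at day 31.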

The target of data set [3] is Epidermal growth factor receptor (Homo sapiens, UniProt P00533). The data set is described as follows: Inhibition of human N-terminal DYKDDDD tagged EGFR cytoplasmic domain amino acid 669 to 1210 expressed in baculovirus after 5 mins by scintillation counter.
Chain of Epidermal growth factor receptor (P00533 whole entry, the tested form may be a part): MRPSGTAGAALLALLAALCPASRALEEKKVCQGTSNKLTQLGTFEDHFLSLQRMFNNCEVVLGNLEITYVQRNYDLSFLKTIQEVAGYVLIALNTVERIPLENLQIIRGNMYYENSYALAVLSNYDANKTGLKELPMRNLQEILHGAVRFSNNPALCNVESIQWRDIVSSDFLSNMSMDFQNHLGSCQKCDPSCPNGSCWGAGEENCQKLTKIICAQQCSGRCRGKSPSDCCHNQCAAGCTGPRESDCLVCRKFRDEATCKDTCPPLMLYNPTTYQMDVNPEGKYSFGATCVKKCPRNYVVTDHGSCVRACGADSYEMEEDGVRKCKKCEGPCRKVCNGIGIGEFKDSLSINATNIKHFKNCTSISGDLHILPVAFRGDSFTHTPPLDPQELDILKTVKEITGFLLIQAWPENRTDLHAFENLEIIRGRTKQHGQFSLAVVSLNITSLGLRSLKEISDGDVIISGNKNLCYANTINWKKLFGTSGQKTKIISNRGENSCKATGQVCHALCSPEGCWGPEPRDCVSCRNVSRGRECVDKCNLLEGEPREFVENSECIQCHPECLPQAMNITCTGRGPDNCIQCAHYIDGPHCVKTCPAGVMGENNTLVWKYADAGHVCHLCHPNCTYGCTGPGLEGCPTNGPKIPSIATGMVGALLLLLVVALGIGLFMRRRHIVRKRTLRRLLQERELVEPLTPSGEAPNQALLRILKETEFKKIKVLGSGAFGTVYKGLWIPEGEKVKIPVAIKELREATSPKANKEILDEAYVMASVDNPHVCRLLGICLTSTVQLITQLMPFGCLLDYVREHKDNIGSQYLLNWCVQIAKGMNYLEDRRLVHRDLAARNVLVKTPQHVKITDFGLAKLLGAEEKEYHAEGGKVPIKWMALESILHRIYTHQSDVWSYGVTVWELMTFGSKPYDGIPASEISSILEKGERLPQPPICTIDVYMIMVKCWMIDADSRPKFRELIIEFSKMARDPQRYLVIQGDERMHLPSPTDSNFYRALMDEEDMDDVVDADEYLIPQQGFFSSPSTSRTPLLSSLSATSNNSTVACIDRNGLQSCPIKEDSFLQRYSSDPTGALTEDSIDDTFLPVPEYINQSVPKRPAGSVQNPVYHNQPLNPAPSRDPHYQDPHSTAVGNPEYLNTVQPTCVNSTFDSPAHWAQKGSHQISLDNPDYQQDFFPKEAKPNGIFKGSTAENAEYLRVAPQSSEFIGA
Data set [4] can be described thus: Metabolic stability in mouse hepatic microsomes at 1 umol/L after 20 mins. It counts as ADME. Conditions: liver microsomes, read-out: Stability.
A short description of data set [5]: Apparent permeability across apical to basolateral side in human Caco2 cells at 10 umol/L. It counts as ADME, cell-based. Conditions: Caco-2. In short, it runs like this:
(§1)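 Confluent Caco-2 monolayers on collagen-coated polycarbonate Transwell membranes. HBSS with 10 mmol/L HEPES, 15 mmol/L glucose and 1% BSA, pH 7.3–7.5. Compound dosed at 10 µmol/L apically (A→B) or basolaterally (B→A), 37 °C, 5% CO₂. Receivers sampled at 1 and 2 h; LC/MS/MS. Papp from receiver concentration slope; duplicates.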
A general note: Caco-2 monolayers are a common model of the intestinal barrier.

A short description of data set [6]: Metabolic stability in human hepatic microsomes at 1 umol/L after 20 mins. It counts as ADME. Conditions: liver microsomes, read-out: Stability. In short, it runs like this:
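Human liver microsomes (0.2 mg/mL protein) with 1 µmol/L compound in 50 mmol/L phosphate pH 7.4 plus an NADPH-generating system (glucose-6-phosphate, β-NADP⁺, G6PDH, MgCl₂). Incubated at 37 °C for 0 and 20 min, stopped with acetonitrile, duplicates. Remaining compound measured by HPLC with photodiode array detection.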
Background: Liver microsomes are vesicles of endoplasmic reticulum, rich in cytochrome P450 enzymes.

The target of data set [7] is Receptor tyrosine-protein kinase erbB-2 (Homo sapiens, UniProt P04626). The data set is described as follows: Inhibition of human N-terminal DYKDDDD tagged HER2 cytoplasmic domain amino acid 676 to 1255 expressed in baculovirus after 5 mins by scintillation counter. In short, it runs like this:
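FLAG-purified HER2 cytoplasmic domain in 50 mmol/L Tris-HCl pH 7.5, 5 mmol/L MnCl₂, 0.01% Tween-20, 2 mmol/L DTT, with poly-Glu-Tyr (4:1) and [γ-³²P]ATP. Compound and enzyme preincubated 5 min at room temperature; reaction started with ATP, 10 min at room temperature. Stopped with 10% TCA, filter-harvested, washed with 3% phosphoric acid, scintillation counted.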

Data set [8] in a line: Apparent permeability across basolateral to apical side in human Caco2 cells at 10 umol/L. Conditions: Caco-2. The data set is classed as ADME, cell-based. In a few lines:
as §1

A short description of data set [9]: Antitumor activity against human 4-1ST cells xenografted in BALB/c nu/nu mouse at 50 mg/kg, po bid administered 14 days measured on day 31 relative to control. It counts as functional. In a few lines: (§2)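 4-1ST human gastric tumour tissue from donor animals minced and implanted subcutaneously in nude mice or nude rats. Tumours of 200–300 mm³ used. Compounds in 0.5% (w/v) methylcellulose given orally twice daily at 10 mL/kg for 14 days; control got vehicle. Doses expressed as salt-free. Caliper volume (a×b²/2) measured blind 2–3 times weekly. T/C (%) versus control; five mice or eight rats per group.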
(Xenograft models place foreign cells or tissue in a host animal.)

Data set [10] can be described thus: Antitumor activity against human 4-1ST cells xenografted in F344/N jcl-rnu rat at 12.5 mg/kg, po bid administered 14 days measured on day 31 relative to control. It counts as functional. In a few lines:
as §2

Data set [11] can be described thus: Antitumor activity against human 4-1ST cells xenografted in BALB/c nu/nu mouse at 100 mg/kg, po bid administered 14 days measured on day 31 relative to control. It counts as functional. In a few lines:
as §2

The nature of data set [12]: Antitumor activity against human 4-1ST cells xenografted in F344/N jcl-rnu rat at 25 mg/kg, po bid administered 14 days measured on day 31 relative to control. The data set is classed as functional. In short, it runs like this:
as §2

Chain of Receptor tyrosine-protein kinase erbB-2 (P04626 whole entry, the tested form may be a part): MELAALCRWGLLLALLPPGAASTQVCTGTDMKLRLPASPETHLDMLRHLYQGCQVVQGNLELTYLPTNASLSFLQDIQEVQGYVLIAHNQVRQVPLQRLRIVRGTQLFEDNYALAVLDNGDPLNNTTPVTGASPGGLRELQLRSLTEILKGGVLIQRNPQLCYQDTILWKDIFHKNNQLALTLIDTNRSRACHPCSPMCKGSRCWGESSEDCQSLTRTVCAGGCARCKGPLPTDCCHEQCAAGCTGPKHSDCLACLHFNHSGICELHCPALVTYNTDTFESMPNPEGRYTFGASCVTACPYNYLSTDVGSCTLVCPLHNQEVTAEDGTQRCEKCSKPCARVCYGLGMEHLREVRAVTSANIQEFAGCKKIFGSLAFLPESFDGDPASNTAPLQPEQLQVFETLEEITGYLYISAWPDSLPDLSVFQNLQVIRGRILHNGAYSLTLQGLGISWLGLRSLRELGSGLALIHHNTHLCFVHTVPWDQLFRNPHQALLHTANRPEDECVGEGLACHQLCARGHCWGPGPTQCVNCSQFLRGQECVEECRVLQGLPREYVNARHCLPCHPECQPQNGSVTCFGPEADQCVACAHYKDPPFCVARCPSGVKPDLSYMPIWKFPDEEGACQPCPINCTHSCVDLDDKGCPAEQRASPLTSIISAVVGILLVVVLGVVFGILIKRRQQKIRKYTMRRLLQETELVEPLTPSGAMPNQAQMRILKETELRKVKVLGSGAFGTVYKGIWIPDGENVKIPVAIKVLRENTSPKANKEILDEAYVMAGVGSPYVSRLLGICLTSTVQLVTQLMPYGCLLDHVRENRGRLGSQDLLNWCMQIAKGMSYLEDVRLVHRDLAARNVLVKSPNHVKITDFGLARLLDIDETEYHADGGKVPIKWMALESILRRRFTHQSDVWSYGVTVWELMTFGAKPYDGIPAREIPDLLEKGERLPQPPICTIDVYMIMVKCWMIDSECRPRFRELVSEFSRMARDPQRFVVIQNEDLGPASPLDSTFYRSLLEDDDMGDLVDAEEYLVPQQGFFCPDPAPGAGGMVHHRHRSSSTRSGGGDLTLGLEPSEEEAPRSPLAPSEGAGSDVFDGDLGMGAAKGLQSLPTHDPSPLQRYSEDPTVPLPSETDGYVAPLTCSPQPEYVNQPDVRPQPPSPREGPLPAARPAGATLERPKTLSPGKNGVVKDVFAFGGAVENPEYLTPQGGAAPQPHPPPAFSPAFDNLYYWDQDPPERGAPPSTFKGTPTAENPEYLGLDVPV

For orientation: GI50 means the concentration that inhibits growth by half. A high value points to less potent growth inhibition. One may read the IC50 as the point on the concentration scale where inhibition reaches its midpoint. A higher IC50 goes with a need for much substance. In general, Papp A→B refers to the apparent permeability from the apical to the basolateral side of a cell layer. As a reminder, the Papp B→A is the apparent permeability from the basolateral to the apical side of a cell layer. `CS(=O)(=O)CC(=O)NCCn1ccc2ncnc(Nc3ccc(Oc4cccc(C(F)(F)F)c4)c(Cl)c3)c21` displayed a GI50 in data set [1] of 5.2 nM. Moreover, the T/C in data set [2] is on record as 80%. Besides, the IC50 in [3] turned out to be 15 nM; in [7], 6.3 nM. Also, the microsomal CLint at 1 µM in data set [4] was 11 µL/min/mg; in data set [6], 18 µL/min/mg. Moreover, the Papp A→B at 10 µM in data set [5] amounted to 0.52 ×10⁻⁶ cm/s. Further, in [8], the Papp B→A at 10 µM was found to be 8.29 ×10⁻⁶ cm/s.

In data set [1], `CCS(=O)(=O)CC(=O)NCCn1ccc2ncnc(Nc3ccc(Oc4cccc(C(F)(F)F)c4)c(Cl)c3)c21` registered a GI50 of 36 nM. The IC50 came out at 31 nM in data set [3] and 8.5 nM in data set [7]. Also, the microsomal CLint at 1 µM in data set [4] amounted to 22 µL/min/mg; in data set [6], 26 µL/min/mg.

Take `CC(C)S(=O)(=O)CC(=O)NCCn1ccc2ncnc(Nc3ccc(Oc4cccc(C(F)(F)F)c4)c(Cl)c3)c21`: in [1], the GI50 was 48 nM. For the same compound, the microsomal CLint at 1 µM was 35 µL/min/mg in data set [4] and 42 µL/min/mg in data set [6]. For the same compound, the IC50 in data set [7] came to 11 nM.

For `CC(C)(C)S(=O)(=O)CC(=O)NCCn1ccc2ncnc(Nc3ccc(Oc4cccc(C(F)(F)F)c4)c(Cl)c3)c21`, in [1], halving of growth (GI50) required 36 nM. Besides, the IC50 in data set [3] was 56 nM; in [7] it was 14 nM. Moreover, the microsomal CLint at 1 µM stood at 31 µL/min/mg in [4] and 45 µL/min/mg in [6].

In the case of `CC(C(=O)NCCn1ccc2ncnc(Nc3ccc(Oc4cccc(C(F)(F)F)c4)c(Cl)c3)c21)S(C)(=O)=O` (configuration not stated), the GI50 in data set [1] amounted to 34 nM. Further, the figures for the IC50 in data set [3] and in data set [7] were 18 nM and 7.1 nM, respectively. For the same compound, the microsomal CLint at 1 µM in data set [4] was determined as 33 µL/min/mg; in data set [6], 30 µL/min/mg.

`CC(C)(C(=O)NCCn1ccc2ncnc(Nc3ccc(Oc4cccc(C(F)(F)F)c4)c(Cl)c3)c21)S(C)(=O)=O` showed a GI50 in data set [1] of 55 nM. Further, the T/C in [2] came out at 43%. Further, the values for the IC50 in [3] and in data set [7] were 47 nM and 17 nM, respectively. The microsomal CLint at 1 µM in data set [4] stood at 23 µL/min/mg; in [6], 38 µL/min/mg. In data set [5], the Papp A→B at 10 µM stood at 2.87 ×10⁻⁶ cm/s. Also, the Papp B→A at 10 µM in data set [8] was determined as 4.26 ×10⁻⁶ cm/s.

`CS(=O)(=O)CC(=O)NCCn1ccc2ncnc(Nc3ccc(Oc4cccc(Cl)c4)c(Cl)c3)c21` showed a GI50 in data set [1] of 3.9 nM. The IC50 in data set [3] came out at 6.7 nM; in data set [7] it was 2.9 nM. The Papp A→B at 10 µM in data set [5] came out at 0.67 ×10⁻⁶ cm/s. Also, in data set [6], the microsomal CLint at 1 µM stood at 11 µL/min/mg. The Papp B→A at 10 µM in data set [8] came to 6.79 ×10⁻⁶ cm/s.

`CC(C(=O)NCCn1ccc2ncnc(Nc3ccc(Oc4cccc(Cl)c4)c(Cl)c3)c21)S(C)(=O)=O` (configuration not stated) had a GI50 in data set [1] of 32 nM. Also, the IC50 in [3] is 9.8 nM; in data set [7] it was 4.1 nM. In data set [6], the microsomal CLint at 1 µM worked out at 4 µL/min/mg.

Take `CC(C)(C(=O)NCCn1ccc2ncnc(Nc3ccc(Oc4cccc(Cl)c4)c(Cl)c3)c21)S(C)(=O)=O`: halving of growth in [1] (GI50) required 56 nM. Also, the T/C in data set [2] was found to be 24%. The Papp A→B at 10 µM in data set [5] was found to be 2.85 ×10⁻⁶ cm/s. For the same compound, in data set [6], the microsomal CLint at 1 µM turned out to be 21 µL/min/mg. Moreover, the Papp B→A at 10 µM in data set [8] was determined as 7.69 ×10⁻⁶ cm/s.

As for `CC(C)(O)CC(=O)NCCn1ccc2ncnc(Nc3ccc(Oc4cccc(C(F)(F)F)c4)c(Cl)c3)c21` [TAK-285], the T/C in [2] was 29%; in data set [9], 44%; in data set [10] it was 14%; in data set [11], 11%; in data set [12] it was -12%. Moreover, in data set [5], the Papp A→B at 10 µM was 5.05 ×10⁻⁶ cm/s. Besides, the Papp B→A at 10 µM in data set [8] is 6.87 ×10⁻⁶ cm/s.
